# rRNA inh HTS: selective bacterial rRNA inhibition in E. coli; E. coli WT GFP vs humanized-ribosome RFP mutants, fluorescence, 24 h; active compounds read low; DMSO median 0, no signal -100; GFP signal change (wild-type ribosome), % (no concentration beside the values); hit rate 1.6% among 350,000; AID 720706;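 active = significant combined selectivity score with lowered wild-type GFP, culture density cut under 30%, mutant RFP and density less affected; inactive = any of these conditions unmet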
# Env fusion inh: blocks HIV Env-driven cell-cell fusion; HeLa-JRFL Env/CEM21 cell fusion, luciferase; inhibition, % at 12.3 µM; hit rate 1.1% among 360,000; AID 651610;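 active = mean replicate inhibition score of at least 50 and every replicate individually at or above 50; inconclusive = only one of the two criteria met; inactive = mean below 50 and not all replicates reaching 50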;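 note: 0% = plate neutral controls and 100% = maraviroc near 300 nM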
# miR122 inh: miR-122 inhibition in Huh7 cells. Huh7 miR-122 Renilla luciferase sensor, 48 h; neutral wells = 0, positive control = 100. activation (reporter increase), % at 12.5 µM. hit rate 0.3% among 340,000. AID 602342;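 active = mean replicate activation score at least 90 and every replicate individually at or above 90; inconclusive = only one of the two criteria met; inactive = neither criterion met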;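 note: higher luciferase means less miR-122 activity so hits act as miR-122 inhibitors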
# F508del corr: correctors of CFTR F508del function in bronchial epithelial cells | hit rate 0.36% among 350,000 | CFBE cells, YFP halide quenching; stimulated with forskolin plus potentiator P3; % fluorescence drop versus neutral controls | activity (quench increase), % at 7.58 µM;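 active = mean added fluorescence quench of at least 8% versus neutral control, with both replicates also reaching 8%; inconclusive = only one of the mean or replicate conditions met; inactive = mean below 8% and not both replicates reaching 8%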;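 note: cells transiently co-express mutant CFTR-F508del with the halide-sensitive YFP; corrector assay measuring rescue of mutant channel to the surface after 24 h compound exposure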
# INS-1E GSIS act: primary screen for activators of insulin secretion dependent on glucose, INS-1E cells, GLuc reporter luminescence. INS-1E GLuc reporter insulin secretion, 2-3 h. activation, % at 16.6 µM. hit rate 0.61% among 370,000. AID 743287;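 active = lowest replicate activation of at least 40%, so every replicate reaches that level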;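 note: 0% = median of neutral control wells and 100% = median of IBMX positive control wells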
# Cneo AK release: causes C. neoformans cell lysis. adenylate kinase release luminescence, 4 h; normalised: neutral wells 0, clomiphene wells 100. lysis activity, % at 15 µM. hit rate 0.2% among 360,000. AID 651654;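 active = mean lysis activity across replicates of at least 80%, whatever share of replicates individually reach that level; inactive = mean lysis activity below 80%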
#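 Test system: log-phase Cryptococcus neoformans yeast cells. Input: 5 × 10^6 yeast cells/mL. Medium: fresh YPD growth medium. Doses: single dose. Incubation: static 4 h at 37 °C with compound, 1 h detection. Measured by: luminescent adenylate kinase detection reagent. Read-out: signal increase indicating cell lysis. Benchmarks: Clomiphene.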
# Active calls of the source: *; ? = inconclusive; nt = not tested or not shown; [ ] = another dose, or the depositor's remark. Hits are enriched below; roughly 3.1% of the tested compounds scored in any of these assays.
SMILES,rRNA inh HTS,Env fusion inh,miR122 inh,F508del corr,INS-1E GSIS act,Cneo AK release
Nc1ccc2c3c(cccc13)C(=O)N(c1ccccc1)C2=O,70.7,22.3,nt,32.8*,27.3,nt
C[C@H]1CN([C@@H](C)CO)C(=O)Cc2cc(NC(=O)C3CCCCC3)ccc2O[C@H]1CN(C)S(=O)(=O)c1ccc(Cl)cc1,3.2,73.6*[16.7 µM],-2.7[16.7 µM],-2.9,-10.9,-1.2
COc1cccc(NC(=O)COc2ccc3c(c2)CCC3)c1,-20.1,-15.5,nt,-2.4,-11.5,nt
Cn1c(SCc2ccccc2)nc(N)c(N=O)c1=O,-20.5*,-27.3,-0.3,1.3,nt,0.3
CN(C)c1ccc(/C=C(\NC(=O)c2ccccc2)C(=O)NCCN2CCOCC2)cc1,1.6,-1.3,2.9,-2.5,40.5*,4.5
CCN1C(=O)[C@H]2[C@H]3CN=C(SCc4ccc(Cl)cc4)N3[C@@](CC)(C(=O)OC)[C@H]2C1=O,-6.1,69.5*,-0.7,1.9,-17.5,1.8
CCN(CC(=O)Nc1ccccc1OC)CC(=O)Nc1ccccc1-c1ccccc1,-32.0*,27.3,nt,-0.7,-15.8,nt
Cc1cccc(C(=O)NCc2nnc(SCC(=O)N3CCN(c4ccccc4)CC3)n2C)c1,nt,15.8,-4.6,nt,9.3,-2.2
COc1ccc(N(C(=O)c2ccco2)C(C(=O)NC2CCCC2)c2ccc(OC)c(OC)c2)cc1 (centres undefined),3.0,55.2*,0.7,0.9,-0.7,1.4
COC(=O)[C@@]1(Cc2ccccc2)[C@H]2C(=O)N(C)C(=O)[C@H]2[C@H]2CN=C(SCc3ccc(C#N)cc3)N21,-21.3*,2.8,-6.9,1.7,-8.8,0.5
Cc1cccc(S(=O)(=O)N2CC[C@@H]3[C@@H](CO)N(C)c4ccc(-c5ccccc5F)cc4[C@@H]32)c1,1.4,nt,29.7[16.7 µM],4.2,9.4,24.8
CCn1cc(Br)c(C(=O)Nc2ccc(C(=O)OC(C)C)cc2)n1,-21.4*,nt,0.8,-1.5,3.5,-5.7
CNC[C@H]1OCCCC[C@@H](C)Oc2ccc(NS(=O)(=O)c3ccccc3)cc2C(=O)N([C@@H](C)CO)C[C@H]1C,3.4,-2.4[16.7 µM],4.3[16.7 µM],-3.9,3.4,-0.1
CC(=O)c1ccc([C@H]2C[C@@]34CN(C(=O)OC(C)(C)C)S(=O)(=O)[C@H]3C[C@H]2O4)cc1,7.6,67.7*,-3.3,2.9,-8.7,0.9
COc1ccc(-c2cnc3c(c2)C(=O)N([C@H](C)CO)C[C@@H](C)[C@@H](CN(C)C(=O)CN(C)C)O3)cc1,0.7,-4.0[16.7 µM],-0.2[16.7 µM],0.2,18.0,4.8
O=C1CC(NS(=O)(=O)c2cccs2)CN1c1cccc(F)c1 (centres undefined),2.8,-0.5,0.7,1.2,46.1*,nt
CCc1ccc(-c2nc(CSCC(=O)N3CCN(c4ccccn4)CC3)c(C)o2)cc1,nt,85.6*,-15.6,nt,nt,3.5
COc1ccc(S(=O)(=O)N(C)C[C@H]2Oc3ccc(NC(=O)Cn4cnnn4)cc3CC(=O)N([C@@H](C)CO)C[C@@H]2C)cc1,1.9,-25.4[16.7 µM],8.6[16.7 µM],-1.9,5.8,-6.2
CC(C)NC(=O)Nc1ccc2c(c1)C(=O)N([C@@H](C)CO)C[C@@H](C)[C@@H](CN(C)C(=O)c1ccccc1)OCCCC[C@@H](C)O2,-1.9,19.6[16.7 µM],0.5[16.7 µM],0.1,9.6,2.4
COc1ccc(N2CCN(C(=O)c3ccc4c(c3)CC(c3ccccc3)OC4=O)CC2)cc1 (centres undefined),2.3,39.4,-6.2,1.2,2.5,-1.5
CN(C)CCCNC(=O)[C@H]1[C@H](CO)[C@H]2Cn3c(ccc(-c4cccnc4)c3=O)[C@@H]1N2C(=O)CC1CC1,1.1,nt,-7.7[16.7 µM],2.1,23.1,0.5
CCn1cc(Br)c(C(=O)Nc2ccc(OC)cc2)n1,-11.9,-54.9,8.2,nt,24.8,0.1
COc1cccc(-c2ccc3n(c2=O)C[C@@H]2[C@@H](CO)[C@H](C(=O)N(C)C)N(C(=O)C4CC4)[C@H]32)c1,5.6,-1.3[16.7 µM],nt,nt,14.6,-3.0
C[C@@H]1CN([C@H](C)CO)C(=O)c2cccc(NC(=O)C3CC3)c2O[C@H]1CN(C)CC1CCCCC1,-7.1,55.7[16.7 µM],36.9[16.7 µM],1.8,1.3,0.1
CC(C)NC(=O)N1C[C@H]2[C@@H](c3ccccc31)[C@H](CO)N2C(=O)c1ccncc1,4.0,nt,11.5[16.7 µM],-4.2,-2.4,0.7
CC(C)CCNc1c(-c2cccs2)nc2ccccn12,-25.6*,15.4,-0.5,-0.4,3.5,nt

# Bioassay records from PubChem.
